For one test, the system named is MOLM-13. Nature of the test: Cytotoxicity against human MOLM13 cells after 72 hrs by plate reader analysis. The test is classed as functional, cell-based. As to conditions: MOLM-13, 72 h.
The subject of a further test is BaF3. As to the kind of experiment: Cytotoxicity against mouse BA/F3 cells transfected with FLT3-ITD at 1 uM after 24 hrs by plate reader analysis. Format: functional, cell-based.
Another test has as its system HEL. As to the kind of experiment: Cytotoxicity against human HEL cells after 72 hrs by plate reader analysis. The test is classed as functional, cell-based.
Test [1] concerns the target T1, Receptor-type tyrosine-protein kinase FLT3 (Mus musculus) (UniProt Q00342).
T1 sequence (whole entry): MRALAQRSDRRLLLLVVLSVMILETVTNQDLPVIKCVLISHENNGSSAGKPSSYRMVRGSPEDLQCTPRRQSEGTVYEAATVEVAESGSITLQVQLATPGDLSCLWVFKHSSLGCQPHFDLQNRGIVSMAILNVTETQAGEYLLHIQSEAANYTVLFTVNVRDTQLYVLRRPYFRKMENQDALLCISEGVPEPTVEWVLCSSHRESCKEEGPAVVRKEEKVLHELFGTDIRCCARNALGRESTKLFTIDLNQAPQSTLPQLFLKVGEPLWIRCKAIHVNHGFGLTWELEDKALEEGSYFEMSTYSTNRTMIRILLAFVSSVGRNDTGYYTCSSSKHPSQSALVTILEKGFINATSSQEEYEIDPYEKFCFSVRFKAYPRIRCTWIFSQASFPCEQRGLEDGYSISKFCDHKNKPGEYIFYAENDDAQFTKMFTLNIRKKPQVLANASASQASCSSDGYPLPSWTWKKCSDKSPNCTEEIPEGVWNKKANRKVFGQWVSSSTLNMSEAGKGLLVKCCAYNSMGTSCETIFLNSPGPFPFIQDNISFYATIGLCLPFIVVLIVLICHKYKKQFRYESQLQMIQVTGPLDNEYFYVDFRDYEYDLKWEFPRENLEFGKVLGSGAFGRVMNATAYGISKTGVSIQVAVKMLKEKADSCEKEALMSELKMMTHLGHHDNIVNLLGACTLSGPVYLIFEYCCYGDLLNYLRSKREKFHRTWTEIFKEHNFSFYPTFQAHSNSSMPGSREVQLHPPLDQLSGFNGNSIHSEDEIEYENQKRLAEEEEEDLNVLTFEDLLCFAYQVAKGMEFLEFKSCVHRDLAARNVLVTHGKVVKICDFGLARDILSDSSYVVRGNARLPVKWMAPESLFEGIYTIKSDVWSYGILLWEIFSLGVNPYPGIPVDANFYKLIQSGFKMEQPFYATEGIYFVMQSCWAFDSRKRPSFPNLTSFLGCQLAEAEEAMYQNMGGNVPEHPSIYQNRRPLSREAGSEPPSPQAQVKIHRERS
As to the kind of experiment: Inhibition of FLT3 phosphorylation in mouse Ba/F3 cells transfected with FLT3-ITD cells at 500 nM after 90 mins by Western blot analysis. The following applies: BaF3. Format: cell-based. The essentials:
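Ba/F3-FLT3-ITD cells were treated for 90 min with increasing doses. They were lysed in buffer with 1 mM NaVO4 and protease inhibitors, then reduced and run on Bis-Tris 4–12% gels for Western blot. Phospho-FLT3 and phospho-STAT5 were detected, with total FLT3 and STAT5 as loading controls.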
(Immunoblotting shows a protein as a band on a membrane.)

Test [2] is described as follows: Cytotoxicity against mouse BA/F3 cells transfected with FLT3-ITD after 24 hrs by plate reader analysis. The following applies: BaF3, 24 h.
Another test concerns EOL1. As to the kind of experiment: Cytotoxicity against human EOL-1 cells after 72 hrs by plate reader analysis. The test is classed as functional, cell-based. The following applies: EOL1, 72 h.
The next test relates to KG-1. As to the kind of experiment: Cytotoxicity against human KG1 cells after 72 hrs by plate reader analysis. Format: functional, cell-based. The following applies: KG-1, 72 h.
Test [3] deals with Tyrosine-protein kinase SYK (Homo sapiens) (UniProt P43405). Nature of the test: Inhibition of SYK (unknown origin) transfected in mouse Ba/F3 cells at 1 uM after 24 hrs. The following applies: BaF3. Format: cell-based.
The target of test [4] is T2, Non-receptor tyrosine-protein kinase TNK1 (Homo sapiens) (UniProt Q13470).
T2 sequence (whole entry): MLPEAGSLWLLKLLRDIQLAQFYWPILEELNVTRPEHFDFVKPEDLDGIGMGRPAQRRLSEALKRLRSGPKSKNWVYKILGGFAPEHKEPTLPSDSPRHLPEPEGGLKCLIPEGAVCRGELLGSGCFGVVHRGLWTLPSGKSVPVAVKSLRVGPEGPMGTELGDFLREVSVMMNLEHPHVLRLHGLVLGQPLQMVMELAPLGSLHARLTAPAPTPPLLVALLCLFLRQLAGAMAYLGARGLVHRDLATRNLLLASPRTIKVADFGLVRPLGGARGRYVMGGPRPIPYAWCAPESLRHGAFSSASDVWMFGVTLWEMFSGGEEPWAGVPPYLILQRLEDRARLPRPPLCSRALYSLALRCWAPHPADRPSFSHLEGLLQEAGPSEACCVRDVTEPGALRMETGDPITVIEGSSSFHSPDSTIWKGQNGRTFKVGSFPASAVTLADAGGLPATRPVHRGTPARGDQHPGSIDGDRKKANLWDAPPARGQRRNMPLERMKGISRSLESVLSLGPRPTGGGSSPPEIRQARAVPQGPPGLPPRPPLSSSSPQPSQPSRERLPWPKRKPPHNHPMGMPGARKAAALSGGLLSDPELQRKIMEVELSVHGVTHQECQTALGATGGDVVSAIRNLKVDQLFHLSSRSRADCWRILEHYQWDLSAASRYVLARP
As to the kind of experiment: Inhibition of TNK1 (unknown origin) transfected in mouse Ba/F3 cells at 1 uM after 24 hrs. The test is classed as cell-based. As to conditions: BaF3.

In test [5] the target is Proto-oncogene tyrosine-protein kinase Src (Homo sapiens) (UniProt P12931). Nature of the test: Inhibition of SRC (unknown origin) transfected in mouse Ba/F3 cells at 1 uM after 24 hrs. Format: cell-based. The following applies: BaF3.
Chain of Proto-oncogene tyrosine-protein kinase Src (Homo sapiens) (P12931 2-536 limits assumed): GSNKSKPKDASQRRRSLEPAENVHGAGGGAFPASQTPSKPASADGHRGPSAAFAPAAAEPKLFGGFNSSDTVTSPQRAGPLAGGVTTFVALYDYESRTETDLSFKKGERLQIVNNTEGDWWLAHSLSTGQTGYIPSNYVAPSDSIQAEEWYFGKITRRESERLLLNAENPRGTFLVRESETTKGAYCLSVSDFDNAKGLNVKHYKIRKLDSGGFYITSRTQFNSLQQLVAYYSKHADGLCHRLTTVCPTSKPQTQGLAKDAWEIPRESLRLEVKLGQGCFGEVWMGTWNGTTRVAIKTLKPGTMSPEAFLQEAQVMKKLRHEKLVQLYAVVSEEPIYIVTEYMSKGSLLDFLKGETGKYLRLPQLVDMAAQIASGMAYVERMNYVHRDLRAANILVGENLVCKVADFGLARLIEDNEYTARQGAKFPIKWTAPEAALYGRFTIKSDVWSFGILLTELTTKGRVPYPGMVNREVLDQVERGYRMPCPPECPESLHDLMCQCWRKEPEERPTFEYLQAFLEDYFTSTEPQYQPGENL
In test [6] the target is Tyrosine-protein kinase receptor UFO (Homo sapiens) (UniProt P30530). Nature of the test: Inhibition of AXL (unknown origin) transfected in mouse Ba/F3 cells at 1 uM after 24 hrs. As to conditions: BaF3. The test is classed as cell-based. A digest of the protocol: (§1)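 Kinase specificity panel: each Ba/F3 line transformed with one of 24 tyrosine kinases depends on that kinase to grow. Cells were given compound at 1 or 5 µM for 24 h, with DMSO as comparator. Percentage growth was read by ATP-lite luminescence and reported as mean ± SEM.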

Test [7] addresses Ephrin type-A receptor 2 (Homo sapiens) (UniProt P29317). Nature of the test: Inhibition of EPHA2 (unknown origin) transfected in mouse Ba/F3 cells at 1 uM after 24 hrs. Format: cell-based. As to conditions: BaF3. The essentials: as §1
Test [8] addresses Insulin-like growth factor 1 receptor (Homo sapiens) (UniProt P08069). Nature of the test: Inhibition of IGF1R (unknown origin) transfected in mouse Ba/F3 cells at 1 uM after 24 hrs. The test is classed as cell-based. As to conditions: BaF3. The essentials:
as §1

The target in test [9] is Epidermal growth factor receptor (Homo sapiens) (UniProt P00533). Nature of the test: Inhibition of EGFR (unknown origin) transfected in mouse Ba/F3 cells at 1 uM after 24 hrs. The following applies: BaF3. Format: cell-based. A digest of the protocol:
as §1

Test [10] deals with Fibroblast growth factor receptor 3 (Homo sapiens) (UniProt P22607). Nature of the test: Inhibition of FGFR3 (unknown origin) transfected in mouse Ba/F3 cells at 1 uM after 24 hrs. The test is classed as cell-based. The following applies: BaF3. A digest of the protocol:
as §1

Activity calls are given as the source filed them. The calls are words filed in the database; no cut-off is given here.

Chain of Epidermal growth factor receptor (Homo sapiens) (P00533 whole entry): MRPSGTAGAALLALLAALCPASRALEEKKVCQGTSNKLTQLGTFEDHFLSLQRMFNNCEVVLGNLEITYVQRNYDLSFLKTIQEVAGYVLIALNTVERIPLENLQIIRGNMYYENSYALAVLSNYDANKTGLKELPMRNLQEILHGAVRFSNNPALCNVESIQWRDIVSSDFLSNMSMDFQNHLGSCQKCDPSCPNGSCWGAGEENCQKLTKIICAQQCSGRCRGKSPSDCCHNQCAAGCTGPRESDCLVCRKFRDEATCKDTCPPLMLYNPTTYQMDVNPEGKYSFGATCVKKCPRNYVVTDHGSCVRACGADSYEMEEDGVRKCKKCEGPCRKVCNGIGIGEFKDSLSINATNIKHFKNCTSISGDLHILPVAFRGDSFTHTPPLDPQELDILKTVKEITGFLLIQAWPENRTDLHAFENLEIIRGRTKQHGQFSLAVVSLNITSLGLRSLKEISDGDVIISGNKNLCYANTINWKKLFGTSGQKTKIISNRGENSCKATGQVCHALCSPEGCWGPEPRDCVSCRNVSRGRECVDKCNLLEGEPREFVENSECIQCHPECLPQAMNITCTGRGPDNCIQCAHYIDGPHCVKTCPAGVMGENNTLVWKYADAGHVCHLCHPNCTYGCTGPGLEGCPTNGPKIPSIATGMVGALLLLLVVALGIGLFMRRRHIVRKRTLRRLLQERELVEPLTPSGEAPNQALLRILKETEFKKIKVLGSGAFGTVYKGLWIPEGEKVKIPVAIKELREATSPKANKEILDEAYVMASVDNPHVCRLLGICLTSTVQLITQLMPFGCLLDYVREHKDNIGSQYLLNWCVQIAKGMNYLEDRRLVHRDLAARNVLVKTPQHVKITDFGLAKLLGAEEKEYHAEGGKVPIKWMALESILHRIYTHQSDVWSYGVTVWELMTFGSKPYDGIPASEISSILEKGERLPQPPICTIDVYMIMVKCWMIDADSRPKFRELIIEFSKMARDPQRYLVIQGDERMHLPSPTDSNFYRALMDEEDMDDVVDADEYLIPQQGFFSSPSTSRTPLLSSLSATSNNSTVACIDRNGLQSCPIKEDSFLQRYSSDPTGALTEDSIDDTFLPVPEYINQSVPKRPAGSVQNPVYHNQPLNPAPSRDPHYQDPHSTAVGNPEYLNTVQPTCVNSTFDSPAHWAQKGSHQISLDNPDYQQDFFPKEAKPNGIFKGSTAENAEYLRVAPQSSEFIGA
Chain of Fibroblast growth factor receptor 3 (Homo sapiens) (P22607 23-806 limits assumed): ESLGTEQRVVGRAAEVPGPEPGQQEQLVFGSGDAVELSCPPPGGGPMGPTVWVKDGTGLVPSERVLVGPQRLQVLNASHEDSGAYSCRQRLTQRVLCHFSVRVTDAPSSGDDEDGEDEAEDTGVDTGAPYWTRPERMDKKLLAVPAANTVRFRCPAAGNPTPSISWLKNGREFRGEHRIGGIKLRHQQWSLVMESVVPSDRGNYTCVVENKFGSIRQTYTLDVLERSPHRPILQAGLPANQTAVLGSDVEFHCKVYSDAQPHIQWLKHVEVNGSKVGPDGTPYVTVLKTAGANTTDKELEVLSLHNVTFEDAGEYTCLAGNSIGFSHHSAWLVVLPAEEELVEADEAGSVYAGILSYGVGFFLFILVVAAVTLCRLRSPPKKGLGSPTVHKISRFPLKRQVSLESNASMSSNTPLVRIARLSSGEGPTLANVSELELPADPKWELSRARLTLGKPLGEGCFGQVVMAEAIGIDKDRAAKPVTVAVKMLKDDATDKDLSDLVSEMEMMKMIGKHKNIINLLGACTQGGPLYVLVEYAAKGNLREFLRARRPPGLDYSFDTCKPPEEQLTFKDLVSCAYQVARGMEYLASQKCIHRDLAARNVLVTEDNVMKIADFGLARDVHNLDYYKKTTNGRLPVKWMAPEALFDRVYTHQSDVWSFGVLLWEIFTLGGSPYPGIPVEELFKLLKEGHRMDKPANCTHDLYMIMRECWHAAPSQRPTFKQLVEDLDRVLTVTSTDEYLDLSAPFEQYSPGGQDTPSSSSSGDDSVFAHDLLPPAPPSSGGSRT
Chain of Insulin-like growth factor 1 receptor (Homo sapiens) (P08069 31-736 limits assumed): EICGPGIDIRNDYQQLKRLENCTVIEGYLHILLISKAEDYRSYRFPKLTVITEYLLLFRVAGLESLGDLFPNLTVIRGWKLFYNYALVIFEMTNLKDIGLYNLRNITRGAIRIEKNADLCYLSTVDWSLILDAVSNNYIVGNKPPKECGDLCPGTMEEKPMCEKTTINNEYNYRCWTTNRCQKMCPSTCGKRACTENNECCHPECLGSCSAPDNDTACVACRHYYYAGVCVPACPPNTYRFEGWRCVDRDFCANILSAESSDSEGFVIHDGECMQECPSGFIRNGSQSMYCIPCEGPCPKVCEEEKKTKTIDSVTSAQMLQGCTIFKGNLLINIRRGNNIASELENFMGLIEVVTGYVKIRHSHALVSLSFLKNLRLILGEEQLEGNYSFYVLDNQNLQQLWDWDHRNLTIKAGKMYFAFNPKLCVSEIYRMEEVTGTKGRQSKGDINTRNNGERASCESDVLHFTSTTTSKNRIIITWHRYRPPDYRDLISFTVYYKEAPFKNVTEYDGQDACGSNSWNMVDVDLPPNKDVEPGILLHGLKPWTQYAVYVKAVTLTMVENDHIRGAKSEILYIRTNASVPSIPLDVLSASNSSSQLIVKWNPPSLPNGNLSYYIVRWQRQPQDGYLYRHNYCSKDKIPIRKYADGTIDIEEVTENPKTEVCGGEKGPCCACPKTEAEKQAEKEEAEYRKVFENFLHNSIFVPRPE
Chain of Insulin-like growth factor 1 receptor (Homo sapiens) (P08069 741-1367 limits assumed): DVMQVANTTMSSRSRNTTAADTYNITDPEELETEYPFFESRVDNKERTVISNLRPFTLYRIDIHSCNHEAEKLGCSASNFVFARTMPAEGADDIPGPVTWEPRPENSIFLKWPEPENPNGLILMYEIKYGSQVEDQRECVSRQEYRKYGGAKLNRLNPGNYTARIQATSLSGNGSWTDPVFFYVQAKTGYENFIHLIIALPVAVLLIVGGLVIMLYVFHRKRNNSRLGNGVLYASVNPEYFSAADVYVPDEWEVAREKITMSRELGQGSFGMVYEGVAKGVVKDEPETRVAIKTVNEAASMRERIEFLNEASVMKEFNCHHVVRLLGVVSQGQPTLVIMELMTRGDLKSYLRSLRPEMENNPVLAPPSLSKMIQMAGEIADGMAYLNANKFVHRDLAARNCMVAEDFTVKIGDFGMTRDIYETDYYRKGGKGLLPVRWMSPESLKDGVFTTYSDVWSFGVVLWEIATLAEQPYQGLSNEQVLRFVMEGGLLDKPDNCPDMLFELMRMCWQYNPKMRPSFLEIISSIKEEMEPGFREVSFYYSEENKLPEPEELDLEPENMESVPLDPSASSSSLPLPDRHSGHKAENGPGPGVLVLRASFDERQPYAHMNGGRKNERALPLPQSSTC
Chain of Ephrin type-A receptor 2 (Homo sapiens) (P29317 whole entry): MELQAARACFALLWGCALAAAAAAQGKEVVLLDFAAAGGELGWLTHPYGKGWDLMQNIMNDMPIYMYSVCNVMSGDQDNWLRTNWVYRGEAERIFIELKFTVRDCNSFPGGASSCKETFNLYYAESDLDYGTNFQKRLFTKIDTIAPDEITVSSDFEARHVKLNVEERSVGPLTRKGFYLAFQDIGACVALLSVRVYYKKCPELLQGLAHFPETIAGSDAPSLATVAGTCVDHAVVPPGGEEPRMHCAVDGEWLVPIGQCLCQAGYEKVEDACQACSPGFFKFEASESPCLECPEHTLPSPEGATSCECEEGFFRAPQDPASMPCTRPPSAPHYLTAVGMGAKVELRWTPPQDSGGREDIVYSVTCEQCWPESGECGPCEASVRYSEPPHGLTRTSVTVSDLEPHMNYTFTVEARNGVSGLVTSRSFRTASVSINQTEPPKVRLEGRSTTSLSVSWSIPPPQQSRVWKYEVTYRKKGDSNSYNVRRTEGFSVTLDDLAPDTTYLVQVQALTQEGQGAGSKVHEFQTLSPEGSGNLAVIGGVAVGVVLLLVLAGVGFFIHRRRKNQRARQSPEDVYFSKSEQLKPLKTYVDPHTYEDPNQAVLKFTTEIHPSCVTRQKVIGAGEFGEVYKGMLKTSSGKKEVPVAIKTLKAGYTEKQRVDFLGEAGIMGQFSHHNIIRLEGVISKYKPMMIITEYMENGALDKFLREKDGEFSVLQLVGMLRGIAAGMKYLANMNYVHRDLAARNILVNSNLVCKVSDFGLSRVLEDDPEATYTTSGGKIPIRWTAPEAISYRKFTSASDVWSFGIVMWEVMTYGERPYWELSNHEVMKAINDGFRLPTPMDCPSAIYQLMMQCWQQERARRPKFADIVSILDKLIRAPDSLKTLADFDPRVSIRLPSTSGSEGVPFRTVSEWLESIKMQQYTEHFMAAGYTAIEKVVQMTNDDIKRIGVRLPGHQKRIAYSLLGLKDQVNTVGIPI

For the molecule `Cc1ccc(-n2cnc3cc(Nc4nnc(C)c5ccccc45)ccc32)cc1`, the 50% effective concentration (EC50) in the test on MOLM-13 is 0.332 µM; with HEL, 14 µM; in test [2] it was 0.717 µM; in the test on EOL1, 0.889 µM; in the test with KG-1, 20 µM. The outcome in the test with BaF3 was Active. Besides, the inhibition entry in [1] is “Active”.

Consider `Cc1ccc(-c2cc(NC(=O)c3ccc(F)cc3)[nH]n2)cc1`, for which the inhibition entry in test [3], in [4], in test [5], in test [6], in [7] and in test [8] was “inactive” in each case. Besides, the inhibition entry in test [9] and in test [10] was “inactive” in each case. The EC50 in the test with MOLM-13 is 0.612 µM; in the test on HEL, 1000 µM; in test [2], 0.138 µM; in the test with EOL1, 0.502 µM; with KG-1 it was 28 µM. Besides, in the test on BaF3, the result was Active. The inhibition entry in test [1] was “Active”.

On to `COc1ccc(C(=O)Nc2cc(-c3ccccc3)[nH]n2)cc1`, for which the inhibition entry in test [3], in test [4], in test [5], in test [6], in test [7] and in [8] was “inactive” each time. In addition, the inhibition result in [9] and in [10] was “inactive” throughout. Moreover, the concentration for a half-maximal effect (EC50) in the test with MOLM-13 was determined as 0.292 µM; with HEL it was 47 µM; in test [2] it was 0.036 µM; in the test with EOL1, 0.066 µM; in the test on KG-1 it was 15 µM. For the same molecule, the outcome in the test with BaF3 was Active.

For `Fc1ccc(-c2n[nH]cc2-c2ccncc2)cc1Cl`, the EC50 with MOLM-13 amounted to 0.258 µM; in the test with HEL, 1000 µM; in [2], 0.405 µM; in the test with EOL1, 0.382 µM; in the test with KG-1, 24 µM. In addition, in the test on BaF3, the result was Active. For the same molecule, in test [1], the inhibition result was “Active”.

In the case of `Cc1cccc(C(=O)Nc2cc(-c3ccc(F)cc3)n[nH]2)c1`, the inhibition result in test [3], in [4], in test [5], in [6], in test [7] and in test [8] was “inactive” throughout. The inhibition result in [9] and in test [10] was “inactive” throughout. The half-maximal effective concentration (EC50) is 0.63 µM in the test with MOLM-13; 62 µM in the test with HEL; 0.296 µM in [2]; 0.202 µM in the test on EOL1; 29 µM with KG-1. Further, in the test on BaF3, the outcome was Active. Besides, the inhibition entry in test [1] was “Active”.

Usually EC50 stands for the concentration needed to bring the measured effect to its halfway point.

These data come from ChEMBL document CHEMBL2390926, “Identification of novel FLT3 kinase inhibitors” (Eur J Med Chem, 2013).
